Experimental data published in ChEMBL document CHEMBL4017487, “Design and Synthesis of γ- and δ-Lactam M1 Positive Allosteric Modulators (PAMs): Convulsion and Cholinergic Toxicity of an M1-Selective PAM with Weak Agonist Activity” (J Med Chem, 2017).
pEC50, pKi: −log10 of the molar value.

Columns and labels:
[1] = Intrinsic clearance in human liver microsomes; format: ADME, microsome; conditions: read-out: CLH
[2] = test system: MDR1; experiment: Efflux ratio of permeability from basolateral to apical side over apical to basolateral side in MDCK1 cells expressing MDR1; format: ADME, cell-based, Canis lupus familiaris; conditions: dog, MDCK-MDR1
In short: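 MDCKI-MDR1 cells (MDCK epithelial line transfected with MDR1/P-gp; from the NIH). Permeability measured as a rate in 10−6 cm/s in both directions; value is the BA/AB ratio.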

[3] = molecular target: T1, Muscarinic acetylcholine receptor M1 (Homo sapiens, UniProt P11229); experiment: Positive allosteric modulation of human muscarinic acetylcholine receptor M1 expressed in CHO cells assessed as increase in acetylcholine-induced calcium mobilization preincubated for 10 mins followed by acetylcholine addition by Fluo-8-AM dye based FLIPR assay; format: ADME, cell-based
T1 sequence (P11229 whole entry): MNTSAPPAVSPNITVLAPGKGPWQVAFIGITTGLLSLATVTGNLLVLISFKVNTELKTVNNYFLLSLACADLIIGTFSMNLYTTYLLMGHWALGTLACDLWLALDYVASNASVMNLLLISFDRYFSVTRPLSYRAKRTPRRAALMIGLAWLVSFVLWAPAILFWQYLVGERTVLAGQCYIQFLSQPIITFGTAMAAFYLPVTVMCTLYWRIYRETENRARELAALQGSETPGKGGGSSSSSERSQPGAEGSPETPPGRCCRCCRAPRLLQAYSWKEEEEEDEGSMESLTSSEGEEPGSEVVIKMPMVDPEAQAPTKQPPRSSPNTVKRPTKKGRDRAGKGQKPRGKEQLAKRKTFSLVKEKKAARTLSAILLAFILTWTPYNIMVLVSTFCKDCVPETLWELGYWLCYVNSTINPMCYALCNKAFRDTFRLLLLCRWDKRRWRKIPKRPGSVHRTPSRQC
In short: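 M1 potentiation (PAM) format: calcium mobilization read on a FLIPR plate reader with an EC20 concentration of ACh present. EC50 is the geometric mean of at least three experiments.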

[4] = molecular target: T1, Muscarinic acetylcholine receptor M1; experiment: Displacement of [3H]PT-1284 human muscarinic acetylcholine receptor M1 expressed in CHO cell membranes after 90 mins scintillation counting method
[5] = molecular target: T1, Muscarinic acetylcholine receptor M1; experiment: Agonist activity at human muscarinic acetylcholine receptor M1 expressed in CHO cells assessed as increase in calcium mobilization at 13 uM incubated for 10 mins by Fluo-8-AM dye based FLIPR assay relative to control; format: cell-based; conditions: read-out: %max
[6] = test system: Rattus norvegicus; experiment: Toxicity in rat assessed as unbound Cmax in plasma required to show convulsions at 45 mg/kg, po administered as single dose; format: organism-based; conditions: in vivo
[7] = Ratio of unbound AUC in rat brain to plasma at 45 mg/kg, po administered as single dose; format: ADME, organism-based
In short: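 Rats, 3 per sex, received a single oral 45 mg/kg dose as a nanosuspension in 1.25% w/v hydroxypropyl cellulose SL with 0.05% docusate sodium in purified water. The brain/plasma ratio is the AUC ratio of unbound drug in brain to unbound drug in plasma. It was used to estimate unbound brain levels from measured unbound plasma Cmax.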

[8] = test system: Rattus norvegicus; experiment: Toxicity in rat assessed as unbound Cmax in brain required to show convulsions at 45 mg/kg, po administered as single dose; format: organism-based; conditions: in vivo
[9] = molecular target: T1, Muscarinic acetylcholine receptor M1; experiment: Agonist activity at human muscarinic acetylcholine receptor M1 expressed in CHO cells assessed as increase in calcium mobilization incubated for 10 mins by Fluo-8-AM dye based FLIPR assay; format: cell-based
In short: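 M1 FLIPR calcium mobilization run in agonist mode (compound added without the EC20 ACh used in PAM mode). Top concentration 10 μM. EC50 values are geometric means of at least three experiments.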

[10] = (§1) Ratio of unbound Cmax in rat brain assessed as convulsions at 45 mg/kg, po administered as single dose to unbound brain concentration for agonist activity at muscarinic acetylcholine receptor M1 in C57BL/6 mouse assessed as required to show 2 fold increase in IP1 accumulation in striatum at 1 to 10 mg/kg, sc; format: organism-based
[11] = test system: Mus musculus; experiment: In vivo agonist activity at muscarinic acetylcholine receptor M1 in C57BL/6 mouse assessed as unbound brain concentration required to show 2 fold increase in IP1 accumulation in striatum at 1 to 10 mg/kg, sc measured after 2 hrs; format: organism-based
In short: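 Cb,u giving a 2-fold rise in striatal IP1 in C57BL/6 mice, estimated by interpolation of individual-mouse IP1 versus free brain exposure data.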

[12] = molecular target: Cytochrome P450 3A4 (Homo sapiens, UniProt P08684); experiment: Time dependent inhibition of CYP3A4 (unknown origin) by high throughput assay relative to 2-((3R,4S)-3-Hydroxytetrahydro-2H-pyran-4-yl)-5-methyl-6-(4-(oxazol-4-yl)benzyl)isoindolin-1-one; format: ADME
[13] = test system: Canis familiaris; experiment: Toxicity in dog assessed as unbound Cmax in plasma required to show convulsions at 15 mg/kg, po administered as single dose using spray dried dispersion formulation; format: organism-based, Canis lupus familiaris; conditions: in vivo
[14] = test system: Canis familiaris; experiment: Toxicity in dog assessed as unbound Cmax in brain required to show convulsions at 15 mg/kg, po administered as single dose using spray dried dispersion formulation; format: organism-based, Canis lupus familiaris; conditions: in vivo
[15] = as §1, with “in dog” for “in rat”, “at 15” for “at 45”; format: organism-based

Chain of Cytochrome P450 3A4 (P08684 whole entry): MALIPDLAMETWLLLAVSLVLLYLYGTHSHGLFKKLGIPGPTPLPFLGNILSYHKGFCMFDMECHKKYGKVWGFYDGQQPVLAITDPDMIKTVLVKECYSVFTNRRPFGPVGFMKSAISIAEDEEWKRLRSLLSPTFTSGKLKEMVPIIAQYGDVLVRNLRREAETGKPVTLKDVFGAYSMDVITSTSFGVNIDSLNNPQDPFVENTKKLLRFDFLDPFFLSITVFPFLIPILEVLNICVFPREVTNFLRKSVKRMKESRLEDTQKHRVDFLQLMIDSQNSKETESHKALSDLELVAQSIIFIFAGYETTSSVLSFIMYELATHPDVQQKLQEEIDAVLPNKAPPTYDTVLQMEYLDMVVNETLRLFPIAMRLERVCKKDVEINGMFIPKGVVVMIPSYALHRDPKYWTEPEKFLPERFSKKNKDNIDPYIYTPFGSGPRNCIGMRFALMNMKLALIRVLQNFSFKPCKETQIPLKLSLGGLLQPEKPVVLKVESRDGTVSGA

## Cc1nc(-c2ccc(Cc3cc4c(cc3C)CCN([C@H]3CCOC[C@@H]3O)C4=O)cc2)co1
[1]
  CLint scaled: 21 mL/min/kg
[2]
  efflux ratio: 14
[3]
  pEC50: 7.64

## Cc1cc2c(cc1Cc1ccc(-n3cccn3)cc1)C(=O)N([C@H]1CCOC[C@@H]1O)C2
[1]
  CLint scaled: < 8 mL/min/kg
[2]
  efflux ratio: 18
[3]
  pEC50: 7.44

## Cc1ccc(Cc2cc3c(=O)n([C@H]4CCCC[C@@H]4O)cnc3c3ccccc23)cn1 [MK-7622]
[4]
  pKi: 8.10
[5]
  Emax at 13 µM: 62%
[6]
  fCmax: 550 nM
[7]
  Kp uu: 0.24
[8]
  fCmax: 130 nM
[9]
  pEC50: < 5.70
[3]
  pEC50: 7.20
[10]
  selectivity ratio: 33
[11]
  Drug uptake(free): 4 nM

## Cc1nc(-c2ccc(Cc3cc4c(cc3C)CN([C@H]3CCOC[C@@H]3O)C4=O)cc2)co1
[1]
  CLint scaled: 13 mL/min/kg
[2]
  efflux ratio: 11
[3]
  pEC50: 7.30

## Cc1cc2c(cc1Cc1ccc(-c3cocn3)cc1)C(=O)N([C@H]1CCOC[C@@H]1O)CC2
[1]
  CLint scaled: 13 mL/min/kg
[12]
  fold change (FC): 6
[2]
  efflux ratio: 2.7
[3]
  pEC50: 7.59

## Cc1cc2c(cc1Cc1ccc(-c3cscn3)cc1)C(=O)N([C@H]1CCOC[C@@H]1O)C2
[1]
  CLint scaled: 10 mL/min/kg
[2]
  efflux ratio: 11
[3]
  pEC50: 7.62

## Cc1cc2c(cc1Cc1ccc(-c3cnn(C)c3)cc1)C(=O)N([C@H]1CCOC[C@@H]1O)C2
[1]
  CLint scaled: 15 mL/min/kg
[2]
  efflux ratio: 7.6
[3]
  pEC50: 7.57

## Cc1cc2c(cc1Cc1ccc(-n3cccn3)cc1)C(=O)N([C@H]1CCOC[C@@H]1O)CC2
[1]
  CLint scaled: 15 mL/min/kg
[2]
  efflux ratio: 11
[3]
  pEC50: 7.74

## Cc1cc2c(cc1Cc1ccc(-c3cscn3)cc1)C(=O)N([C@H]1CCOC[C@@H]1O)CC2
[1]
  CLint scaled: 25 mL/min/kg
[2]
  efflux ratio: 12
[3]
  pEC50: 8.15

## Cn1ccc(-c2ccc(Cn3cc(C(=O)N[C@H]4CCOC[C@@H]4O)c4ncccc43)cc2)n1
[11]
  Drug uptake(free): 32 nM

## Cc1cc2c(cc1Cc1ccc(-n3ccnc3)cc1)C(=O)N([C@H]1CCOC[C@@H]1O)C2
[1]
  CLint scaled: < 8 mL/min/kg
[2]
  efflux ratio: 53
[3]
  pEC50: 7.17

## Cc1cnc(C(=O)N[C@H]2CCOC[C@@H]2O)cc1Cc1ccc(-c2cscn2)cc1
[4]
  pKi: 7.72
[13]
  fCmax: 950 nM
[5]
  Emax at 13 µM: 34%
[14]
  fCmax: 290 nM
[15]
  selectivity ratio: 20
[9]
  pEC50: < 5.40
[10]
  selectivity ratio: > 29
[11]
  Drug uptake(free): 14 nM

## Cc1cn(-c2ccc(Cc3cc4c(cc3C)CN([C@H]3CCOC[C@@H]3O)C4=O)cc2)cn1
[1]
  CLint scaled: 30 mL/min/kg
[2]
  efflux ratio: 63
[3]
  pEC50: 7.35
